The text below walks through data of PMC11814085 (Scientific Reports, 2025).

Broadly, the Ki is a dissociation constant, usually derived from enzyme kinetics or from competition with a known ligand.

The test system of data set [1] is TNBC cancer cell lines and LSEC. The experiment in a line: Cellular partitioning and in vitro therapeutic index across cell lines/type. It is filed as in vitro ADME. The following applies: range over cancer cell lines.
The test system of data set [2] is TNBC cell lines and LSECs. The experiment in a line: GR analysis, comparison across cell lines/type. It is filed as cell-based.
Data set [3] concerns HCC1937. The experiment in a line: Live cell imaging of growth, fluorescent nuclear marker. The format is cell-based. The method, boiled down:
(§1)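 Cells were transfected with a red fluorescent nuclear marker. Growth in the presence of test compound was followed longitudinally by live-cell imaging of nuclei, as a check independent of the CellTiter-Glo endpoint.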

Data set [4] deals with MDA-MB-468 cells. Nature of the data set: CTG assay in presence and absence of P-gp inhibitor. The format is cell-based. Summed up:
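MDA-MB-468 cells were seeded at their pre-optimized density and allowed to adhere for 24 h. They were then exposed continuously to 0–200nM test compound for 3 days, in parallel with and without 0.6 µM zosuquidar (P-gp inhibitor). Read-out was CellTiter-Glo 2.0 cellular ATP.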

Data set [5] has as its system MDA-MB-468. The experiment in a line: Live cell imaging of growth, fluorescent nuclear marker. It is filed as cell-based. The following applies: MDA-MB-468, highest doses. The method, boiled down: as §1
Data set [6] has as its system tubulin. The following applies: cell free system; cited from earlier work.
The subject of data set [7] is P-gp. To be noted: read-out: P-gp inhibition Ki; cited from earlier work.

Square brackets hold non-standard residues; d marks the D form. Peptide text beside a SMILES is read from it. * marks the point of attachment. Dolaproine = CO[C@@H]([C@@H]1CCCN1)[C@@H](C)C(=O)O; Dil = CC[C@H](C)[C@H](NC)[C@@H](CC(=O)O)OC; Doe = c1ccc(C[C@H](N*)c2nccs2)cc1; X1 = C[C@@H](N*)[C@@H](O)c1ccccc1; NMeV = CN[C@H](C(=O)O)C(C)C

For `CC[C@H](C)[C@@H]([C@@H](CC(=O)N1CCC[C@H]1[C@H](OC)[C@@H](C)C(=O)N[C@@H](Cc1ccccc1)c1nccs1)OC)N(C)C(=O)[C@@H](NC(=O)[C@@H](NC)C(C)C)C(C)C` [MMAD, Monomethyl auristatin D] (H-[NMeV]V[Dil][Dolaproine]-Doe), the “in vitro therapeutic index (TI), ratio of intracellular GR50 in LSEC to that in the cancer cell lines” value in data set [1] is given as 12–244 x. Also, the “GR50, fold lower than MMAE” value in data set [2] (media GR50, across cell lines/type) is 6-31 x.

Consider `CC[C@H](C)[C@@H]([C@@H](CC(=O)N1CCC[C@H]1[C@H](OC)[C@@H](C)C(=O)N[C@H](C)[C@@H](O)c1ccccc1)OC)N(C)C(=O)[C@@H](NC(=O)[C@@H](NC)C(C)C)C(C)C` [MMAE, Monomethyl auristatin E] (H-[NMeV]V[Dil][Dolaproine]-X1), for which the “in vitro therapeutic index (TI), ratio of intracellular GR50 in LSEC to that in the cancer cell lines” value in data set [1] is listed as 3-60 x. Besides, the “cell growth in live cell imaging” value is recorded as “only marginal inhibition” in data set [3] and “completely inhibited” in data set [5]. In data set [4] (MDA-MB-468, with and without 0.6 µM Zosuquidar), the “dose response in presence and absence of P-gp efflux pump inhibitor” value is on record as “nearly identical dose response”. Besides, the “GR50 in LSECs, fold higher than in cancer cell lines” value in data set [2] (media GR50, LSECs versus cancer cell lines) is 3-21 x.

For the compound `CC[C@H](C)[C@@H]([C@@H](CC(=O)N1CCC[C@H]1[C@H](OC)[C@@H](C)C(=O)N[C@@H](Cc1ccccc1)C(=O)O)OC)N(C)C(=O)[C@@H](NC(=O)[C@@H](NC)C(C)C)C(C)C` [MMAF, monomethyl auristatin F] (H-[NMeV]V[Dil][Dolaproine]F-OH), in data set [6], the “tubulin binding affinity, fold better than MMAE” value is recorded as ~ 5 x.

`O[C@@H](COc1cccc2ncccc12)CN1CCN([C@@H]2c3ccccc3[C@@H]3[C@H](c4ccccc42)C3(F)F)CC1` [Zosuquidar]: the “effect of P-gp inhibitor by itself on cell growth” value in data set [4] (auristatin free MDA-MB-468 cells, 0.6 µM) is listed as “did not have undesired effect on cell growth”. The Ki in data set [7] was 60 nM.
